Reference: the EternaBench riboswitch data

Test system: MS2 coat protein
Assay: apparent Kd, MS2 coat protein; higher = weaker binding; RNA-MaP array; FMN 200 µM where present
Summary of the method: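 The titrant was SNAP-549-labelled MS2 coat protein, run from 0.7 or 1.5 nM in doubling steps to 3 µM. It was applied to designs transcribed by stalled E. coli RNA polymerase on Illumina sequencing-chip clusters, without ligand first and then with constant ligand, in 100 mM Tris-HCl pH 7.5, 80 mM KCl, 4 mM MgCl2, BSA, DTT, yeast tRNA and Tween-20. The apparent Kd is the median of filtered per-cluster binding-curve fits, with green signal normalised to red-channel RNA signal and control-cluster median Fmax.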

[1] = designed as: ON switch for flavin mononucleotide, no ligand
[2] = ligand present: flavin mononucleotide, designed as: ON switch for flavin mononucleotide
[3] = designed as: OFF switch for flavin mononucleotide, no ligand
[4] = ligand present: flavin mononucleotide, designed as: OFF switch for flavin mononucleotide

Sequence | apparent Kd [1] [nM] | apparent Kd [2] [nM] | apparent Kd [3] [nM] | apparent Kd [4] [nM]
GGUUGACGACAAUUACAUGAGGAUCACCCAUGUUUUGGGAUGCAGGAUAUGUGGUAUAUUAAUUAACAGAAGGGCAAUAAUUUU | 37.3 | 39.3 |  | 
GUCCCAGCUGAGGAUAUUAUCUGGCUCGACCGAUAAGAAGGCAGUACAUGAGGAUCACCCAUGUGGUUCGUUCG |  |  | 31.5 | 70.7
CCAGCGUGUGUGAGGAUAUGCUGGUCCUUGGAUCAGCAGAAGGCACAUGAGGAUCACCCAUGUGAGAGCGUUGG |  |  | 19.6 | 86.1
GAUCAACAUGAGGAUCACCCAUGUGAGGAUAUGAUACUAUGUACUUCGGUACAUAGUAUCAGAAGGCAUAUAAA |  |  | 44.7 | 35.2
AACCUACAUGAGGAUCACCCAUGUGAGGAUAUAUUGGUAUGGAUGUUAUUUUGUAGAGGUAGAAGGCGCGUGAU |  |  | 15.4 | 15.4
CGUGAACAUGAGGAUCACCCAUGUGAAAAACAUAGAGGAUAUGUCACGUGAGUGUAAAAGACAGAAGGCUAUCGUG | 85.4 | 43 |  | 
CGUUGGUCAGGAUAUGGUGGGCUGGUCGCGCGGCCGGGUGGCUAGAAGGGACAUGAGGAUCACCCAUGUACGGC |  |  | 21.5 | 40.5
CACGUACAUGAGGAUCACCCAUGUUAGGAUAUGCCGGGUUAGAGCCAACUAAAAACCCGUAGAAGGGACGAAAC |  |  | 23.1 | 25.3
UAAUUUUGUCAAGGAUAUGUAAUAUAGAUUUGAAAACAUGAGGAUCACCCAUGUAUAUGGUGGGAACAGAAGGUGAAUGGAGAA |  |  | 252 | 242
AAACAAGCAGGGAUGCUUCGCAGGGAGGAUAUCUGACUGGGCGGACAUGAGGAUCACCCAUGUACAGAGAAGGCCCAAAGCACC |  |  | 620 | 32
UGUGCUAUGUAGAAGGCAGAUCUGAUUCAGAUCUGAGGAUAUACAUGAGGAUCACCCAUGUUAUGCACCAGCACGAGAGUGCAA |  |  | 8.13 | 16
UACGGGUCAGGAUAUGCGAGAGAGUGGGAAAUAGGAAGGUAGCAGAAGGGACAUGAGGAUCACCCAUGUGAGGC |  |  | 24.3 | 29.5
UAUAUAUAGUAAGGAUAUGUAUCUAUUUUAUAAACAGAAGGUACUGACAUGAGGAUCACCCAUGUUUUAGUGUGGGCAUGUAGA |  |  | 92.2 | 114
UUUUAACAUGAGGAUCACCCAUGUGAGGAUAUCGAAAUUUAUAUUAAUAUUAUUAUUACGAGAAGGCACAUUUU |  |  | 71.9 | 91.1
UUGGACGUCGUAGGAUAUGUAGGAUAUUCCUACAUGAGGAUCACCCAUGUUGACAUGGAAGAAGGACAGGAGGACGAUGUCCAU | 346 | 7.82 |  | 
GAGUGACGAUUAGGAUAUAUAGUGAUAAUGAUAAUAGAAGGAAUUGACAUGAGGAUCACCCAUGUAGGACUAAUCCAGAGAGAG | 64.2 | 62.2 |  | 
GCCGCCCGAUCUGGCUUUUGGGCUAGAAGGGCAUAUGUGGUUCAGGACAUGAGGAUCACCCAUGUGCAGGAUAUAGCCCACCGC |  |  | 25.1 | 53
AGUACCAUGUAGAAGGGAUAUCUCAAAGAGAUAUCAGGAUAUACAUGAGGAUCACCCAUGUAAAUGUACUCCAGGAAACUGGAA |  |  | 19.8 | 55.3
AAUUCACAUGAGGAUCACCCAUGUCAGGAUAUGGUUUUAUUUUUUUCUUUUCUUGAUUCCAGAAGGGACAGCUA |  |  | 108 | 59.2
AUCGGCUCGUCAGGAUAUACGUCACUGCGUCAGCAGUGUGGUAAGAUCACAUGAGGAUCACCCAUGUAGAAGGGACGAGCUGAU |  |  | 13.6 | 268
CGUGUGUCAGGAUAUUAGUAGUGUGUGGAUACAUAUAUUGCUGAGAAGGGACAUGAGGAUCACCCAUGUAUACG |  |  | 46.9 | 169
AAGUAACAUGAGGAUCACCCAUGUGAGGAUAUGAUUUAAGUUGUAAAAGUAAUAAAGGUCAGAAGGUAUGUGAA |  |  | 62.1 | 61.1
UCUGCCGCCGUGAGGAUAUGCCCGCAAAAACGCGGGCAGAAGGCACAUGAGGAUCACCCAUGUCCCGCGGUUUU |  |  | 13.9 | 33.6
